HIV Env fusion = HIV envelope-mediated fusion inhibition; HeLa-JRFL Env/CEM21 cell fusion, luciferase; inhibition, % at 12.3 µM; hit rate 1.1% among 360,000; AID 651610;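 active = mean replicate inhibition score of at least 50 and every replicate individually at or above 50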;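 also: 0% = plate neutral controls and 100% = maraviroc near 300 nM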
NR2E3 ag-1 = agonists of human nuclear receptor NR2E3; Q9Y5X4; GST-NR2E3/biotin-RetCOR TR-FRET, 1536-well; inhibition of corepressor binding, % at 4.78 µM; hit rate 0.12% among 320,000; AID 2300;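 active = percent inhibition above the cutoff of mean plus 3 SD of all tested compounds, set per screening campaign, cut at about 20% in these data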;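 also: 0% = DMSO wells and 100% = biotin wells as full block of FRET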
Target sequence (Q9Y5X4 whole entry, looked up): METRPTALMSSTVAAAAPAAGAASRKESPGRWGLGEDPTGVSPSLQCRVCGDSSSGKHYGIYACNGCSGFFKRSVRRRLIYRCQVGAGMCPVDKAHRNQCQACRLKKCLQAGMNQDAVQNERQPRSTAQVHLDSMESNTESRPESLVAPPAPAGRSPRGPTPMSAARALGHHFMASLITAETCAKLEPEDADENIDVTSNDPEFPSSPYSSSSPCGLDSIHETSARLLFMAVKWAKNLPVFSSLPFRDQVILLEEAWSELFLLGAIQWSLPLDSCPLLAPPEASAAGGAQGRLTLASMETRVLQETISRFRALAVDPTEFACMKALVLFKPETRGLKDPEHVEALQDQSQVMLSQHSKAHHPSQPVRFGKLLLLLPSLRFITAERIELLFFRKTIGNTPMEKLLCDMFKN
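Material: NR2E3–RetCOR corepressor complex | Quantity: 1.35 nM GST-tagged NR2E3 final | Schedule: 5 h at 4 °C | Replication: Singlicate compound wells | Reagent: RetCOR corepressor, biotinylated, 7 nM | Controls: Biotin wells as high control, 0.6% DMSO wells as low control | Signal: TR-FRET, Eu(K)-anti-GST donor, streptavidin-D2 acceptor, ex 340, em 617/671 nm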
V-ATPase pHluor = yeast V-ATPase proton transport regulation by pHLuorin; response, % at 10 µM; AID 504577; S. cerevisiae, pHLuorin cytosolic pH fluorescence; hit rate 0.37% among 350,000; in the data active = response mostly above about 7.3%, no sharp cut-off; inactive = mostly below about 5.4%; also: actives read high
GAA850 FXN act = increases GAA850 frataxin promoter reporter activity. HEK293 lucGAA850 FXN promoter luciferase reporter, 24 h; percent of 10 µM SAHA response. activation, % at 6 µM. hit rate 0.56% among 360,000;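 active = activation above the average of all compounds screened plus 3 SD, cutoff fixed separately per campaign, cut at about 7.5% in these data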;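 also: 0% = DMSO wells and 100% = 10 µM SAHA wells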
NR2E3 ag-2 = agonists of human NR2E3 nuclear receptor. Q9Y5X4. CHO-S Gal4-NCOR/VP16-NR2E3 two-hybrid, luciferase. inhibition of corepressor binding, % at 3.98 µM. hit rate 0.35% among 360,000;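 active = inhibition above the mean of all tested compounds plus 3 SD, cut at about 70% in these data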;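 also: 0% = DMSO with NR2E3 transfected cells and 100% = cells lacking NR2E3 construct; higher means lower luciferase signal from less NR2E3 corepressor binding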
GalR3 antagonist = blocks the human galanin receptor 3 | HEK293 GalR3-CNG cAMP membrane potential fluorescence; galR3 body fused to GalR1 C-terminus | inhibition, % at 3 µM | hit rate 0.44% among 360,000;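 active = inhibition above the screen-wide average plus 3 SD, cut at about 13% in these data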;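 also: forskolin and galanin both at EC90 stimulate the cells; cAMP rise reported by CNG channel membrane potential dye signal; 0% = forskolin plus galanin with DMSO and 100% = forskolin alone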
Target sequence (O60755 1-299 limits assumed): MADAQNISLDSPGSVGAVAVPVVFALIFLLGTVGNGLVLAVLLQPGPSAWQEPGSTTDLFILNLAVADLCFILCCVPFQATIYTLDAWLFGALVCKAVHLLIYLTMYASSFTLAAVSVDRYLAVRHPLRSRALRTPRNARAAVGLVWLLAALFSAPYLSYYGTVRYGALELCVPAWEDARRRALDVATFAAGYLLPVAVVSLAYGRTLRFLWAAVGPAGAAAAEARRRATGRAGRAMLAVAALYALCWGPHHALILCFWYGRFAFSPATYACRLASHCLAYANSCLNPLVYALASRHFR
GalR3 antag conf = GalR3 (human) antagonism, confirmation; shares compounds with GalR3 antagonist; HEK293 GalR3 CNG cAMP biosensor, membrane potential fluorescence; galR3 fused to GalR1 carboxy tail; challenged with forskolin and galanin at EC90; hit rate 59% among 1,600; inhibition, % at 3 µM;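 active = inhibition above the primary screen's cutoff, the mean inhibition of all screened compounds plus 3 SD, cut at about 13% in these data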;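 also: 0% = forskolin plus galanin and 100% = forskolin alone with DMSO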
HEK-CNG parental = counter-screen for GalR3 antagonists: nonspecific agonists in parental HEK-CNG cells; AID 652268; hit rate 10% among 1,600; activation, % at 3 µM; shares compounds with GalR3 antagonist; HEK293-CNG parental cells, cAMP membrane potential fluorescence; normalised: DMSO wells 0%, forskolin wells 100%; in the data active = activation above about 1.3%
Active calls of the source: *; / = not tested or not shown; [ ] = dose if it differs, or a comment. Shown are actives, neighbours in structure and some others; about 2.2% of the full set was active somewhere.

SMILES	HIV Env fusion	NR2E3 ag-1	V-ATPase pHluor	GAA850 FXN act	NR2E3 ag-2	GalR3 antagonist	GalR3 antag conf	HEK-CNG parental
CC1=Nn2c(nnc2-c2ccccn2)SC1	-184.9	-0.5	-2.1	-0.2	-13.4	-4.9	/	/
COc1ccc(S(=O)(=O)Nc2ccc3c(c2)C(=O)N([C@@H](C)CO)C[C@H](C)[C@H](CN(C)C(=O)Nc2ccc4c(c2)OCO4)O3)cc1	22.9[16.7 µM]	/	/	/	/	/	/	/
O=C(COc1ccc(-c2nnco2)cc1)NCc1ccccc1Cl	/	0.0	-1.6	2.6	13.5	-0.2	/	/
COc1ccccc1CCNC(=O)C(=O)NCC1OCCN1S(=O)(=O)c1ccc2c(c1)OCCO2 (stereo not given)	2.2	2.0	6.1	0.6	-29.7	13.9*	7.4	0.1
Cc1cc(C(=O)N/N=C(\CCC(=O)O)c2cccs2)c2ccccc2n1	-16.1	-0.1	-2.8	-3.5	-26.9	17.0*	-5.2	0.7
CCOc1ccc(Br)cc1/C(C)=N\NC1=NCCN1	/	-4.4	1.6	-6.1	7.6	65.2*	79.6*	4.9*
CS(=O)(=O)N1CCN(c2ccc([N+](=O)[O-])cc2C(F)(F)F)CC1	-9.9	1.5	-2.2	-2.0	2.0	17.6*	13.6*	-0.1
CO[C@@H]1CN(C)C(=O)c2ccc(NC(=O)Nc3cc(F)ccc3F)cc2OC[C@H](C)N(C(=O)c2cnccn2)C[C@@H]1C	-3.1[16.7 µM]	/	/	/	/	/	/	/
COc1cccc(S(=O)(=O)N[C@@H]2CC[C@@H](CCN)O[C@@H]2CO)c1	18.2[16.7 µM]	/	/	/	/	/	/	/
CCOC(=O)C1(CCOc2ccccc2)CCN(Cc2ccc(OC)c(COC)c2)CC1	41.3	4.7	-1.1	-3.4	37.8	12.8*	63.7*	3.5*
C[C@]12C(=O)N(c3cccc(F)c3)C(=O)N1[C@@H]1c3ccccc3OC[C@@H]1[C@H]2c1ccccc1	-15.9	-1.0	-10.3	-2.8	-18.9	-10.6	/	/
O=C(O)c1cccc(N/N=C/c2ccc(F)c(F)c2)c1	-80.5	2.8	-0.9	3.6	-168.2	5.6	/	/
COc1cccc(S(=O)(=O)N[C@H]2C=C[C@H](CC(=O)NCc3ccc(F)cc3)O[C@@H]2CO)c1	2.4[16.7 µM]	/	/	/	/	/	/	/
CCC(=O)Nc1ccc2c(c1)OC[C@H](C)N(CC1CCOCC1)C[C@@H](C)[C@H](OC)CN(C)C2=O	0.0[16.7 µM]	/	/	/	/	/	/	/
COC(=O)c1ccccc1NC(=O)CN1CCC(n2nnc3cc(C(F)(F)F)ccc32)CC1	/	1.8	3.8	2.3	-21.9	-3.1	/	/
Cc1cc(Br)c(OCc2ccc(C(=O)N/N=C3\CC4CC=CC34)cc2)c(Br)c1 (stereo not given)	-114.3	2.6	-0.6	1.7	-17.7	27.3*	45.7*	0.2
COc1ccccc1CNC(=O)C[C@H]1C[C@H]2c3cc(NC(=O)c4cccnc4)ccc3O[C@H]2[C@H](CO)O1	10.9[16.7 µM]	/	/	/	/	/	/	/
c1ccc(OCCCn2nnc(-c3ccncc3)n2)cc1	/	5.0	-1.0	-0.8	-6.8	-7.0	/	/
Cc1nc2cc(NC(=O)N3CCC(c4ccccc4)C3)ccc2n1C (stereo not given)	/	2.9	-2.7	3.8	-46.6	31.5*	0.2	0.0
Cc1ccccc1NC1=C/C(=N\S(=O)(=O)c2ccc(C(=O)O)cc2)c2ccccc2C1=O	5.0	19.5	-3.8	0.2	24.7	-6.4	/	/
COC(=O)c1sc(N2C(=O)C(O)=C(C(=O)c3ccc(C)o3)C2c2ccc(OC)c(OC)c2)nc1C (stereo not given)	47.6	/	2.5	4.2	-20.1	35.6*	6.6	-0.4
N#Cc1cccnc1N1CCN(C(=O)c2cccc3c2C(=O)c2ccc(Cl)cc2S3(=O)=O)CC1	15.8	0.1	0.4	-1.5	-3.7	23.3*	29.8*	0.2
COCCNC(=O)C[C@@H]1C[C@H]2c3cc(NC(=O)C4CCOCC4)ccc3O[C@H]2[C@H](CO)O1	13.1[16.7 µM]	/	/	/	/	/	/	/
CCCN(C)C[C@@H]1Oc2cc(C#CCC(C)C)ccc2S(=O)(=O)N([C@@H](C)CO)C[C@@H]1C	-4.4[16.7 µM]	/	/	/	/	/	/	/
CCCOc1ccc(C(=O)Nc2cccnc2)cc1	-10.5	0.2	2.2	0.5	-33.6	-10.8	/	/
SMILES	HIV Env fusion	NR2E3 ag-1	V-ATPase pHluor	GAA850 FXN act	NR2E3 ag-2	GalR3 antagonist	GalR3 antag conf	HEK-CNG parental
Cc1cc(OCC(=O)Nc2ccncc2)cc(C)c1Br	46.1*	-0.5	2.3	-1.6	3.2	64.9*	61.9*	-0.1
Cc1nc2n(n1)C(O)c1cc([N+](=O)[O-])ccc1S2 (stereo not given)	/	-3.7	/	/	/	/	/	/
O=C(Oc1c(CN2CCOCC2)cc(Cl)c2cccnc12)c1cccs1	15.2	0.5	2.5	-0.6	-27.1	-4.1	/	/
C[C@@H]1CN([C@H](C)CO)C(=O)c2cc(C#Cc3ccccc3F)cnc2O[C@H]1CN(C)S(=O)(=O)c1ccccc1F	32.1[16.7 µM]	/	/	/	/	/	/	/
O=C(O)c1ccc(O)c(O)c1	/	2.3	3.5	-2.4	4.5	13.5*	4.3	0.1
Cc1ccc(Oc2ccc(OCC(=O)Nc3ccncc3)cc2)cc1	43.4	/	/	-10.6	13.5	104.5*	109.3*	-0.8
O/N=C/c1cc(Br)cc(Br)c1OCc1ccccc1	2.4	4.5	-11.4	0.7	-3.8	-1.6	/	/
O=C(CCCc1nc(-c2ccccc2)no1)Nc1cccnc1	-88.5	5.7	4.5	-1.5	-33.9	1.4	/	/
OCc1cc(C(O)CNCCCCCCOCCCCc2ccccc2)ccc1O (stereo not given)	7.6	4.6	3.9	0.9	-34.9	18.6*	31.8*	9.1*
C=CCOc1ccc(CN(C)c2ccc(S(=O)(=O)N3CCN(C)CC3)cc2[N+](=O)[O-])cc1	/	2.4	-2.8	-0.1	-4.0	-6.1	/	/
CCOC(=O)c1sc(N2C(=O)C(O)=C(C(=O)c3ccc(C)o3)C2c2ccc(OC)c(OC)c2)nc1C (stereo not given)	2.0	4.3	1.0	2.5	-24.5	34.3*	15.4*	-0.2
CN1C(=O)c2cc(NC(=O)Nc3ccccc3)ccc2OC[C@H]2O[C@@H](CC(=O)NC3CCC3)CC[C@H]21	16.7[16.7 µM]	/	/	/	/	/	/	/
Cc1ccc(OCC(=O)OCC(=O)Nc2sccc2C(N)=O)cc1C	-2.6	1.8	0.4	-0.4	-15.7	27.4*	2.7	-0.2
CN(c1ccc(C(=O)Nc2ccc(S(=O)(=O)N3CCCC3)cc2)cc1)S(C)(=O)=O	25.5	0.8	1.6	-2.4	-0.7	93.5*	95.4*	0.0
CCOC(=O)COc1ccc(S(=O)(=O)NCc2ccncc2)cc1	/	1.1	-2.6	-4.0	13.3	110.2*	110.8*	-0.2

Assay outcomes deposited in PubChem by several laboratories.
